≈ marks a conversion by molar mass, not a printed value.
Assays:
Type in all cases: functional
Streptococcus pneumoniae [1] = experiment: Antibacterial activity against penicillin-susceptible Streptococcus pneumoniae PU 09 expressing mef gene assessed as reduction in microbial growth by CLSI based two-fold broth dilution method
Staphylococcus aureus [2] = experiment: Selectivity ratio of MBC to MIC for MLS/methicillin-resistant Staphylococcus aureus PU 32 expressing inducible ermA gene
Outline: (§1)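 MBC/MIC ratio. MIC was measured by CLSI standard two-fold broth dilution. MBC was measured by transferring samples at 1–8 fold MIC to culture medium and subculturing for 24 h without antibiotic. Isolates were identified by 16S rDNA sequencing.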

Haemophilus influenzae [3] = experiment: Bactericidal activity against azithromycin-susceptible Haemophilus influenzae ATCC 49247 pretreated followed by subculture in absence of compound measured after 24 hrs
Outline: (§2)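 Isolates were identified by 16S rDNA sequencing. MIC was determined by CLSI-recommended two-fold broth dilution. For MBC, samples from 1–8 fold MIC were transferred to culture medium and subcultured for 24 h without antibiotic.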

Streptococcus pyogenes [4] = experiment: Selectivity ratio of MBC to MIC for MLS-resistant Streptococcus pyogenes 12-206 expressing constitutive ermA gene; outline: as §1
Streptococcus pneumoniae [5] = experiment: Antibacterial activity against erythromycin-susceptible Streptococcus pneumoniae ATCC49619 assessed as reduction in microbial growth by CLSI based two-fold broth dilution method
Moraxella catarrhalis [6] = experiment: Bactericidal activity against erythromycin-susceptible Moraxella catarrhalis 13L332 pretreated followed by subculture in absence of compound measured after 24 hrs; outline: as §2
Streptococcus pyogenes [7] = experiment: Selectivity ratio of MBC to MIC for Streptococcus pyogenes 12-207 expressing mef gene; outline: as §2
Streptococcus pneumoniae [8] = experiment: Bactericidal activity against penicillin-susceptible Streptococcus pneumoniae PU 09 expressing mef gene pretreated followed by subculture in absence of compound measured after 24 hrs; outline: as §2
Staphylococcus aureus [9] = experiment: Antibacterial activity against MLS-resistant Staphylococcus aureus PU 20 expressing constitutive ermC gene assessed as reduction in microbial growth by CLSI based two-fold broth dilution method
Streptococcus pyogenes [10] = experiment: Bactericidal activity against MLS-resistant Streptococcus pyogenes 01-968 expressing inducible ermB gene pretreated followed by subculture in absence of compound measured after 24 hrs
Outline: (§3)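 MBC assay. Following MIC determination by CLSI standard two-fold broth dilution, samples at 1–8 fold MIC were transferred to fresh culture medium. They were subcultured for 24 h without antibiotic. Isolates were identified by 16S rDNA sequencing. S. aureus ATCC 29213 was used as a control strain.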

Streptococcus pneumoniae [11] = experiment: Selectivity ratio of MBC to MIC for penicillin-susceptible Streptococcus pneumoniae PU 09 expressing mef gene; outline: as §2
Haemophilus influenzae [12] = experiment: Antibacterial activity against azithromycin-susceptible Haemophilus influenzae ATCC 49247 assessed as reduction in microbial growth by CLSI based two-fold broth dilution method
Staphylococcus aureus [13] = experiment: Antibacterial activity against MLS-resistant Staphylococcus aureus PU 32 expressing inducible ermA gene assessed as reduction in microbial growth by CLSI based two-fold broth dilution method
Streptococcus pyogenes [14] = experiment: Antibacterial activity against MLS-resistant Streptococcus pyogenes 01-968 expressing inducible ermB gene assessed as reduction in microbial growth by CLSI based two-fold broth dilution method
Streptococcus pneumoniae [15] = experiment: Selectivity ratio of MBC to MIC for Streptococcus pneumoniae 07P390 expressing constitutive ermB gene; outline: as §2
Haemophilus influenzae [16] = experiment: Selectivity ratio of MBC to MIC for azithromycin-susceptible Haemophilus influenzae ATCC 49247; outline: as §2
Streptococcus pneumoniae [17] = experiment: Antibacterial activity against Streptococcus pneumoniae 07P390 expressing constitutive ermB gene assessed as reduction in microbial growth by CLSI based two-fold broth dilution method
Moraxella catarrhalis [18] = experiment: Antibacterial activity against erythromycin-susceptible Moraxella catarrhalis 13L332 assessed as reduction in microbial growth by CLSI based two-fold broth dilution method
Moraxella catarrhalis [19] = experiment: Selectivity ratio of MBC to MIC for erythromycin-susceptible Moraxella catarrhalis 13L332; outline: as §2
Staphylococcus aureus [20] = experiment: Bactericidal activity against MLS/methicillin-resistant Staphylococcus aureus PU 32 expressing inducible ermA gene pretreated followed by subculture in absence of compound measured after 24 hrs; outline: as §3
Streptococcus pyogenes [21] = experiment: Bactericidal activity against Streptococcus pyogenes 12-207 expressing mef gene pretreated followed by subculture in absence of compound measured after 24 hrs; outline: as §2
Streptococcus pyogenes [22] = experiment: Bactericidal activity against MLS-resistant Streptococcus pyogenes 12-206 expressing constitutive ermA gene pretreated followed by subculture in absence of compound measured after 24 hrs; outline: as §3
Streptococcus pneumoniae [23] = experiment: Bactericidal activity against Streptococcus pneumoniae 07P390 expressing constitutive ermB gene pretreated followed by subculture in absence of compound measured after 24 hrs; outline: as §2
Streptococcus pneumoniae [24] = experiment: Bactericidal activity against erythromycin-susceptible Streptococcus pneumoniae ATCC49619 pretreated followed by subculture in absence of compound measured after 24 hrs; outline: as §2
Streptococcus pyogenes [25] = experiment: Antibacterial activity against MLS-resistant Streptococcus pyogenes 12-206 expressing constitutive ermA gene assessed as reduction in microbial growth by CLSI based two-fold broth dilution method
Streptococcus pyogenes [26] = experiment: Selectivity ratio of MBC to MIC for MLS-resistant Streptococcus pyogenes 01-968 expressing inducible ermB gene; outline: as §1
Streptococcus pyogenes [27] = experiment: Antibacterial activity against Streptococcus pyogenes 12-207 expressing mef gene assessed as reduction in microbial growth by CLSI based two-fold broth dilution method
Staphylococcus aureus [28] = experiment: Bactericidal activity against MLS-resistant Staphylococcus aureus PU 20 expressing constitutive ermC gene pretreated followed by subculture in absence of compound measured after 24 hrs; outline: as §3

Row | Structure (SMILES) | MIC (Streptococcus pneumoniae [1]) [µg/mL] | Selectivity ratio (Staphylococcus aureus [2]) | MBC (Haemophilus influenzae [3]) [µg/mL] | Selectivity ratio (Streptococcus pyogenes [4]) | MIC (Streptococcus pneumoniae [5]) [µg/mL] | MBC (Moraxella catarrhalis [6]) [µg/mL] | Selectivity ratio (Streptococcus pyogenes [7]) | MBC (Streptococcus pneumoniae [8]) [µg/mL] | MIC (Staphylococcus aureus [9]) [µg/mL] | MBC (Streptococcus pyogenes [10]) [µg/mL] | Selectivity ratio (Streptococcus pneumoniae [11]) | MIC (Haemophilus influenzae [12]) [µg/mL] | MIC (Staphylococcus aureus [13]) [µg/mL] | MIC (Streptococcus pyogenes [14]) [µg/mL] | Selectivity ratio (Streptococcus pneumoniae [15]) | Selectivity ratio (Haemophilus influenzae [16]) | MIC (Streptococcus pneumoniae [17]) [µg/mL] | MIC (Moraxella catarrhalis [18]) [µg/mL] | Selectivity ratio (Moraxella catarrhalis [19]) | MBC (Staphylococcus aureus [20]) [µg/mL] | also measured
1 | CC[C@H]1OC(=O)[C@@](C)(F)C(=O)[C@H](C)[C@@H](O[C@@H]2O[C@H](C)C[C@H](N(C)C)[C@H]2O)[C@](C)(OC/C=C/c2ccc3c(c2)c(=O)c(C(N)=O)cn3CC)C[C@@H](C)/C(=N\OC)[C@H](C)[C@H]2OC(=O)O[C@@]21C | 0.25 | >8 | 128 (≈ 142 µM) | >8 | ≤ 0.008 | > 4 | 4 | 0.25 (≈ 0.277 µM) | > 256 | 0.008 (≈ 0.00888 µM) | 1 | 64 | 0.25 | ≤ 0.002 | >8 | 2 | ≤ 0.008 | 0.5 | >8 | > 2 | MBC (Streptococcus pyogenes [21]): 0.25 µg/mL (≈ 0.277 µM); MBC (Streptococcus pyogenes [22]): > 0.016 µg/mL; MBC (Streptococcus pneumoniae [23]): > 0.062 µg/mL; MBC (Streptococcus pneumoniae [24]): ≤ 0.008 µg/mL; MIC (Streptococcus pyogenes [25]): ≤ 0.002 µg/mL; Selectivity ratio (Streptococcus pyogenes [26]): >=4; MIC (Streptococcus pyogenes [27]): 0.062 µg/mL
2 | CC[C@H]1OC(=O)[C@@](C)(F)C(=O)[C@H](C)[C@@H](O[C@@H]2O[C@H](C)C[C@H](N(C)C)[C@H]2O)[C@](C)(OC)C[C@@H](C)/C(=N\OCC#Cc2ccc3c(c2)c(=O)c(C(=O)NC)cn3C2CC2)[C@H](C)[C@H]2OC(=O)O[C@@]21C | 0.5 | >8 | 256 (≈ 277 µM) | >8 | ≤ 0.008 | > 32 | 4 | 0.5 (≈ 0.541 µM) | 128 | > 0.016 | 1 | 64 | 1 | ≤ 0.002 | >8 | 4 | 0.25 | 4 | >8 | > 8 | MBC (Staphylococcus aureus [28]): > 256 µg/mL; MBC (Streptococcus pyogenes [21]): 1 µg/mL (≈ 1.08 µM); MBC (Streptococcus pyogenes [22]): > 4 µg/mL; MBC (Streptococcus pneumoniae [23]): > 2 µg/mL; MBC (Streptococcus pneumoniae [24]): ≤ 0.008 µg/mL; MIC (Streptococcus pyogenes [25]): 0.5 µg/mL; Selectivity ratio (Streptococcus pyogenes [26]): >8; MIC (Streptococcus pyogenes [27]): 0.25 µg/mL
3 | CC[C@H]1OC(=O)[C@@](C)(F)C(=O)[C@H](C)[C@@H](O[C@@H]2O[C@H](C)C[C@H](N(C)C)[C@H]2O)[C@](C)(OC/C=C/c2ccc3c(c2)c(=O)c(C(=O)NC)cn3C2CC2)C[C@@H](C)/C(=N\OC)[C@H](C)[C@H]2OC(=O)O[C@@]21C | 0.25 | >8 | 32 (≈ 34.5 µM) | >8 | ≤ 0.008 | > 8 | 4 | 0.5 (≈ 0.539 µM) | 256 | > 0.016 | 2 | 32 | 1 | ≤ 0.002 | >8 | 1 | ≤ 0.008 | 1 | >8 | > 8 | MBC (Staphylococcus aureus [28]): > 256 µg/mL; MBC (Streptococcus pyogenes [21]): 0.5 µg/mL (≈ 0.539 µM); MBC (Streptococcus pyogenes [22]): > 0.25 µg/mL; MBC (Streptococcus pneumoniae [23]): > 0.062 µg/mL; MBC (Streptococcus pneumoniae [24]): ≤ 0.008 µg/mL; MIC (Streptococcus pyogenes [25]): 0.031 µg/mL; Selectivity ratio (Streptococcus pyogenes [26]): >8; MIC (Streptococcus pyogenes [27]): 0.125 µg/mL
4 | CC[C@H]1OC(=O)[C@@](C)(F)C(=O)[C@H](C)[C@@H](O[C@@H]2O[C@H](C)C[C@H](N(C)C)[C@H]2O)[C@](C)(OC)C[C@@H](C)/C(=N\OCC#Cc2ccc3c(c2)c(=O)c(C(=O)NC)cn3CC)[C@H](C)[C@H]2OC(=O)O[C@@]21C | 0.25 | >8 | 64 (≈ 70.1 µM) | >8 | ≤ 0.008 | > 32 | 4 | 1 (≈ 1.1 µM) | 128 | > 0.016 | 4 | 32 | 2 | ≤ 0.002 | >8 | 2 | 0.125 | 4 | >8 | > 16 | MBC (Staphylococcus aureus [28]): > 256 µg/mL; MBC (Streptococcus pyogenes [21]): 1 µg/mL (≈ 1.1 µM); MBC (Streptococcus pyogenes [22]): > 1 µg/mL; MBC (Streptococcus pneumoniae [23]): > 1 µg/mL; MBC (Streptococcus pneumoniae [24]): ≤ 0.008 µg/mL; MIC (Streptococcus pyogenes [25]): 0.125 µg/mL; Selectivity ratio (Streptococcus pyogenes [26]): >8; MIC (Streptococcus pyogenes [27]): 0.25 µg/mL

— ChEMBL document CHEMBL4346654 (Eur J Med Chem, 2019)
